Laboratory results as given in the RNAGym collection of RNA variant scans (doi:10.1126/science.aae0568).
Fewer inactive variants are shown than the library holds.

B1: tRNA (parent)
chain: GUUCCGUUGGCGUAAUGGUAACGCGUCUCCCUCCUAAGGAGAAGACUGCGGGUUCGAGUCCCGUACGGAACG

Variants of: B1
Assay: yeast fitness relative to wild type (ratio to wild type); higher = fitter; tRNA-Arg(CCU), competitive growth, 37 C, YPD
Summary of the method: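 Variants of the tRNA-Arg(CCU) gene, chemically synthesised with a 3% per-site mutation rate at 69 sites, were placed at the native genomic locus in Saccharomyces cerevisiae. The pooled strains were competed in YPD at 37°C for 24 hours in six parallel replicates. Gene amplicons from the start population and from each end population were read by 100-nucleotide paired-end sequencing. Darwinian fitness relative to wild type came from changes in genotype frequencies; genotypes needed ≥ 100 starting reads, and estimates < 0.5 were set to 0.5.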

A14C C29U C31U A36G A45U A70G and A14C G17C C60U cannot be ordered by yeast fitness: at most 0.5 for the first, at most 0.5 for the second.

A14C G18A A42G C46A and A14C G18C G56A cannot be ordered by yeast fitness: at most 0.5 for the first, at most 0.5 for the second.

Compared with A14C C46U, A14C C46A is lower in yeast fitness: 0.915 for the first, 0.641 for the second.

A14C U16G A21G A70U and A14C C22U C24U U53A cannot be ordered by yeast fitness: at most 0.5 for the first, at most 0.5 for the second.

A14C C22G A37C and A14C U47C A57C cannot be ordered by yeast fitness: at most 0.5 for the first, at most 0.5 for the second.

Going from A14C C34G A57U to A14G A15C U26C U35G C49G, the yeast fitness falls from 0.518 to at most 0.5.

A14C U28A U54C G56C G58A and A14C C22G U26G C55A A65G cannot be ordered by yeast fitness: at most 0.5 for the first, at most 0.5 for the second.

Compared with A14C G25C C66U, A14C G25C G48A is higher in yeast fitness: 0.531 for the first, 0.608 for the second.

Going from A14C U54A U59C C61G to A14C C22G, the yeast fitness rises from at most 0.5 to 0.701.

Compared with A14C C22U, A14C G44A C46A G52A C66U is lower in yeast fitness: 0.61 for the first, at most 0.5 for the second.

Compared with A14G A15U C34U, A14C U19A A21G C31U is lower in yeast fitness: 0.505 for the first, at most 0.5 for the second.

A14C C22G G25C G44A and A14C C24U C29U A40U G68U cannot be ordered by yeast fitness: at most 0.5 for the first, at most 0.5 for the second.

Compared with A14C C33U, A14C C24U C31U A40U G44A is lower in yeast fitness: 0.64 for the first, at most 0.5 for the second.

Compared with A14C C34U G39C, A14C U19G U32A G52C is lower in yeast fitness: 0.625 for the first, at most 0.5 for the second.

A14C C24U A57G C60U G68C and A14C C24A G67A cannot be ordered by yeast fitness: at most 0.5 for the first, at most 0.5 for the second.

Compared with A14C C31U A36U C55G, A14C C31G C62A A65U C66U is higher in yeast fitness: at most 0.5 for the first, 0.506 for the second.

First: A14C U28A U53G
Second: A14C C30A A69U
The yeast fitness of the first is higher: 0.57 for the first, at most 0.5 for the second.

First: A14C U19G C31G C33U A42G G48A G52A
Second: A14C C27U C55G A70U
The yeast fitness of the first is lower: at most 0.5 for the first, 0.613 for the second.

Compared with A14C U53C, A14C U16A U26C C66U A69C is lower in yeast fitness: 0.713 for the first, at most 0.5 for the second.

First: A14C U64C
Second: A14C U54A
The yeast fitness of the first is higher: 0.935 for the first, 0.528 for the second.

A14C C22A U59C C62A and A14C G18C A65U G68C cannot be ordered by yeast fitness: at most 0.5 for the first, at most 0.5 for the second.

A14C C34G C49A C61U and A14C U16C G51C G58A C60A cannot be ordered by yeast fitness: at most 0.5 for the first, at most 0.5 for the second.

Going from A14C U28A U59G A65U to A14C C29U C33G, the yeast fitness rises from at most 0.5 to 0.527.

A14C C33A G41U C49U C66U and A14C U16A U54A G58C cannot be ordered by yeast fitness: at most 0.5 for the first, at most 0.5 for the second.

Going from A14C U16A G63A to A14C C31U A36U, the yeast fitness rises from at most 0.5 to 0.631.

First: A14C C22G G63A
Second: A14C C22A C46A U64C
The yeast fitness of the first is higher: 0.642 for the first, at most 0.5 for the second.

First: A14C C55U
Second: A14C C55G
The yeast fitness of the first is lower: 0.645 for the first, 0.827 for the second.

Going from A14C C34A to A14C G51C U59G, the yeast fitness falls from 0.565 to at most 0.5.

Compared with A14C G17A G68A, A14C C27G C46G is higher in yeast fitness: 0.522 for the first, 0.619 for the second.

First: A14C C34G A43U C62A
Second: A14C C24U U26A G52C
The yeast fitness of the first is higher: 0.716 for the first, at most 0.5 for the second.

A14C G18A C22G C49A U59C A69G and A14C G17A G23A C29G A42C G56A C62U cannot be ordered by yeast fitness: at most 0.5 for the first, at most 0.5 for the second.

First: A14C G18C C29U A65C
Second: A14C G44C A70C
The yeast fitness of the first is lower: at most 0.5 for the first, 0.56 for the second.

A14G A15C C24G A45G and A14C C30U G58A cannot be ordered by yeast fitness: at most 0.5 for the first, at most 0.5 for the second.

A14C C24G A42G and A14C U16A A21C G56A cannot be ordered by yeast fitness: at most 0.5 for the first, at most 0.5 for the second.

A14C G25A A40C C46U and A14C U26C U54C C55G C61A cannot be ordered by yeast fitness: at most 0.5 for the first, at most 0.5 for the second.

First: A14C C34U G39C C55U G56C
Second: A14C C24U C31G A36U
The yeast fitness of the first is lower: at most 0.5 for the first, 0.664 for the second.

A14C C27G C46G C55G and A14C G25C C27G C34U U35A G38A C66U cannot be ordered by yeast fitness: at most 0.5 for the first, at most 0.5 for the second.

Compared with A14C G56C, A14C G68U is higher in yeast fitness: 0.567 for the first, 0.583 for the second.

Going from A14C C33G A42C G48A C60U to A14C G48C, the yeast fitness rises from at most 0.5 to 0.658.

Going from A14C G58A to A14C C27U C31U C33A G67C, the yeast fitness falls from 0.868 to 0.541.

A14C C24U U35C C55U and A14C G18A G67U cannot be ordered by yeast fitness: at most 0.5 for the first, at most 0.5 for the second.

A14C C24A C27G C46G A65G and A14G A15G A37U C55U cannot be ordered by yeast fitness: at most 0.5 for the first, at most 0.5 for the second.

A14C C33G G44A C49A C55A and A14C U19A A20C cannot be ordered by yeast fitness: at most 0.5 for the first, at most 0.5 for the second.

A14G A15U U32G C34G U47C G63C and A14C G18A C22G A57U C61G cannot be ordered by yeast fitness: at most 0.5 for the first, at most 0.5 for the second.

A14G A15C U35C C46A A69U and A14C G25C G52A C66U cannot be ordered by yeast fitness: at most 0.5 for the first, at most 0.5 for the second.

Going from A14C U26A C34U C55G to A14C C27U C46U A70G, the yeast fitness falls from 0.519 to at most 0.5.

Going from A14C U16C C62U A65U to A14C C29U A36G A45U, the yeast fitness rises from at most 0.5 to 0.543.

Compared with A14G A15G U54C, A14C U28C is higher in yeast fitness: 0.569 for the first, 0.606 for the second.

Compared with A14C U28G, A14C G25A A37U A42G is lower in yeast fitness: 0.625 for the first, at most 0.5 for the second.

A14C C30A C31G and A14C C30A C31U A36U cannot be ordered by yeast fitness: at most 0.5 for the first, at most 0.5 for the second.

Compared with A14C C27A C31A, A14C C60G C66U G68A is lower in yeast fitness: 0.588 for the first, at most 0.5 for the second.

First: A14C C49U U64A
Second: A14C G18A G48A C60G
The yeast fitness of the first is lower: 0.556 for the first, 0.558 for the second.

A14C C30U G41C A69U and A14C G25A C33G A36U A45G G52C cannot be ordered by yeast fitness: at most 0.5 for the first, at most 0.5 for the second.

First: A14C C61U C66G
Second: A14G A15C A37C C46A A69U
The yeast fitness of the first is higher: 0.522 for the first, at most 0.5 for the second.

First: A14C C34G A43U G48A
Second: A14C C62G
The yeast fitness of the first is lower: at most 0.5 for the first, 0.599 for the second.

Going from A14C C27G A69U to A14C G23A C29U U35C G48A, the yeast fitness falls from 0.561 to at most 0.5.

Compared with A14C U32G U47C C55G, A14C C30A is higher in yeast fitness: at most 0.5 for the first, 0.576 for the second.

Compared with A14C C30U, A14C C30G is lower in yeast fitness: 0.622 for the first, 0.508 for the second.

A14C U32G A45G U64C and A14C U16A C66U cannot be ordered by yeast fitness: at most 0.5 for the first, at most 0.5 for the second.

A14C U19C C27A A43G and A14C U16C C61U cannot be ordered by yeast fitness: at most 0.5 for the first, at most 0.5 for the second.

Going from A14G A15G U32A to A14C C30U A37C C62A, the yeast fitness rises from at most 0.5 to 0.693.

Compared with A14C G17C, A14G A15C A69C A70G is lower in yeast fitness: 0.622 for the first, 0.618 for the second.

Compared with A14C C24U, A14C C24A is lower in yeast fitness: 0.666 for the first, at most 0.5 for the second.

Compared with A14C C27G C46G A65G C66U, A14C G18C is higher in yeast fitness: at most 0.5 for the first, 0.542 for the second.

A14C C22U C66U and A14G A15U G25C U54A cannot be ordered by yeast fitness: at most 0.5 for the first, at most 0.5 for the second.

Compared with A14C C24A U32G G41C, A14C U47C C66U is lower in yeast fitness: 0.501 for the first, at most 0.5 for the second.

Going from A14C C30A C66U A70G to A14C C24U A36G, the yeast fitness falls from 0.622 to 0.591.

Compared with A14C C24A G52A U53A A57C, A14C G25C is higher in yeast fitness: 0.5 for the first, 0.583 for the second.

Going from A14C G25A to A14C G18C U28A C30G A43G A57G C60U A65C G67U, the yeast fitness falls from 0.889 to 0.557.

Going from A14G A15C U26A G48C C49U U59C to A14G A15U G50U U64G, the yeast fitness rises from at most 0.5 to 0.542.

First: A14C C46U G67C
Second: A14C G17C G18A G23C A57C
The yeast fitness of the first is higher: 0.589 for the first, at most 0.5 for the second.

Going from A14C C62G C66U to A14C C31U, the yeast fitness rises from at most 0.5 to 0.706.

Going from A14C G17C C31U A37C to A14C C29G, the yeast fitness falls from 0.577 to at most 0.5.

First: A14C G17C U26A G41C
Second: A14C G25A C29G C46G C61A
The yeast fitness of the first is lower: at most 0.5 for the first, 0.569 for the second.

A14C U19C C34U G39C G51C and A14G A15C G51C C61G cannot be ordered by yeast fitness: at most 0.5 for the first, at most 0.5 for the second.

First: A14C C49U
Second: A14C C30G A37G A45G U59C G67C
The yeast fitness of the first is higher: 0.715 for the first, at most 0.5 for the second.

Going from A14C U53A A65C A70G to A14G A15U G25C C49U, the yeast fitness rises from 0.587 to 0.619.

A14C C24U C31U U53C C61G and A14C U16C G44A U54C C61U A69C cannot be ordered by yeast fitness: at most 0.5 for the first, at most 0.5 for the second.

Going from A14C C22G G25C G44A C61G to A14C U19A U59C A69G, the yeast fitness rises from 0.543 to 0.652.

A14C C60G A70U and A14C C29U A36G A45U A70U cannot be ordered by yeast fitness: at most 0.5 for the first, at most 0.5 for the second.

First: A14C C29U A36G A45U A70G
Second: A14C C31G A43C G51A
The yeast fitness of the first is higher: 0.548 for the first, at most 0.5 for the second.

Compared with A14C C34U A37G, A14C G25C U47A G63C is higher in yeast fitness: 0.507 for the first, 0.678 for the second.

A14G A15C C46A U64G A65U and A14G A15C C30U G56C A69C cannot be ordered by yeast fitness: at most 0.5 for the first, at most 0.5 for the second.

A14C C24G G39A A43G showed a yeast fitness of at most 0.5.
